Results on 35 compounds are retold here after ChEMBL document CHEMBL1145084, “Polymer-assisted solution-phase library synthesis and crystal structure of alpha-ketothiazoles as tissue factor VIIa inhibitors” (J Med Chem, 2003).

One may read the IC50 as the concentration that gives 50% inhibition. Read a high IC50 as a need for much substance.

The target of one assay is Coagulation factor X (Homo sapiens, UniProt P00742). In words: Inhibitory activity against coagulation factor X. In outline: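 Human Factor Xa (0.3 nM) with chromogenic substrate S-2765 (0.15 mM) in 50 mM Tris-HCl pH 8.0, 100 mM NaCl, 0.1% BSA. A405 background read taken at once, then 60 min at room temperature, then p-nitroaniline release rate at 405 nm. Duplicates at seven concentrations; % inhibition versus control; IC50 from four-parameter logistic fit, averaged over the duplicates.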

The target of assay [1] is Thrombin and coagulation factor VII (Homo sapiens) (UniProt P00734+P08709). In words: Selectivity for coagulation factor VIIa over thrombin IIa. It counts as protein assay.
The target in a further assay is Prothrombin (Homo sapiens, UniProt P00734). In words: Inhibitory activity against thrombin (IIa). In outline: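 Human thrombin (0.28 nM) with H-D-Phe-Pip-Arg-p-nitroaniline (0.06 mM) in 50 mM Tris-HCl pH 8.0, 100 mM NaCl, 0.1% BSA. Immediate background read at 405 nm, then 60 min at room temperature before measuring p-nitroaniline release rate at 405 nm. Seven concentrations in duplicate; % inhibition versus control; IC50 by four-parameter logistic regression.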

Another assay has as its target T1, Coagulation factor VII (Homo sapiens, UniProt P08709).
T1 sequence (P08709 whole entry): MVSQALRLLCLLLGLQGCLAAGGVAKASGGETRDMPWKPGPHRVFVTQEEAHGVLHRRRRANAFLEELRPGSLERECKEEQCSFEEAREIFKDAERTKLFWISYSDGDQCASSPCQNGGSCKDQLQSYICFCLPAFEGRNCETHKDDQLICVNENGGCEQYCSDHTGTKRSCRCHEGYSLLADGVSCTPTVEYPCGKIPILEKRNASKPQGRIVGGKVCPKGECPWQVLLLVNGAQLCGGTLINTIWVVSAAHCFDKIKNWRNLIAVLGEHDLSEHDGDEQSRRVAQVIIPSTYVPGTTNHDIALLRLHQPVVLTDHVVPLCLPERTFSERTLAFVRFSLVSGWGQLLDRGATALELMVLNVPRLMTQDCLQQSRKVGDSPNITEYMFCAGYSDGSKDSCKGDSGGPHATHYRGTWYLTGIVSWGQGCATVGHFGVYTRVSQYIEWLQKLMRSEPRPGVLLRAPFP
In words: Inhibitory activity against tissue coagulation factor VII. The essentials: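 Complex of recombinant soluble tissue factor (100 nM) and recombinant human Factor VIIa (2 nM). Substrate N-methylsulfonyl-D-Phe-Gly-Arg-p-nitroaniline at 0.4 mM in 5 mM CaCl2, 50 mM Tris-HCl pH 8.0, 100 mM NaCl, 0.1% BSA. Background A405 read first; after 60 min at room temperature, hydrolysis rate read at 405 nm. Duplicates at seven concentrations; IC50 is the duplicate average.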

Coagulation factor X, sequence (P00742 41-179 limits assumed): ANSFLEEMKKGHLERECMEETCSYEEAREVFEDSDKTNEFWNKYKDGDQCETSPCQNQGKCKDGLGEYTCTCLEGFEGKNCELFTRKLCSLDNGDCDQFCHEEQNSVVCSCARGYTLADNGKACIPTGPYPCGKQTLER
Coagulation factor X, sequence (P00742 235-488 limits assumed): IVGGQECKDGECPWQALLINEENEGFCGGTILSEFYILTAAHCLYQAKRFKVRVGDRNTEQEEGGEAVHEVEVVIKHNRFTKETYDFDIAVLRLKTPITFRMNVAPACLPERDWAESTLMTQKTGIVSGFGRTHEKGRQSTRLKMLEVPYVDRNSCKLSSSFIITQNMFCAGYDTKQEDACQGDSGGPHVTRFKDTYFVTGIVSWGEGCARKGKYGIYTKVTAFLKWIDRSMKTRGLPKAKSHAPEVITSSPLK

As to `N=C(N)NCCC[C@H](NC(=O)[C@H](CO)NC(=O)[C@@H](Cc1ccccc1)NS(=O)(=O)Cc1ccccc1)C(=O)c1nccs1`, the values for the 50% inhibitory concentration (IC50) at Coagulation factor X, at Prothrombin and against Coagulation factor VII were 0.24 µM, 0.04 µM and 0.11 µM, respectively. Further, the Selectivity in assay [1] is 0.4.

`N=C(N)NCCC[C@H](NC(=O)[C@H](Cc1cccc(Cl)c1)NC(=O)[C@@H](Cc1ccccc1)NS(=O)(=O)Cc1ccccc1)C(=O)c1nccs1` returned a Selectivity in assay [1] of 63.

Regarding `N=C(N)NCCC[C@H](NC(=O)[C@H](CCc1ccccc1)NC(=O)[C@@H](Cc1ccccc1)NS(=O)(=O)Cc1ccccc1)C(=O)c1nccs1`, the half-maximal inhibitory concentration (IC50) turned out to be 0.54 µM against Coagulation factor X, 10.4 µM at Prothrombin and 0.9 µM against Coagulation factor VII. This compound also had a Selectivity in assay [1] of 12.

As to `N=C(N)NCCC[C@H](NC(=O)[C@H](Cc1ccc(F)c(F)c1)NC(=O)[C@@H](Cc1ccccc1)NS(=O)(=O)Cc1ccccc1)C(=O)c1nccs1`, the Selectivity in assay [1] turned out to be 70.

Take `N=C(N)NCCC[C@H](NC(=O)[C@H](CC(=O)OC1CCCCC1)NC(=O)[C@@H](Cc1ccccc1)NS(=O)(=O)Cc1ccccc1)C(=O)c1nccs1`: the IC50 is 1.25 µM against Coagulation factor X, 4.99 µM at Prothrombin and 3.18 µM against Coagulation factor VII. Further, the Selectivity in assay [1] was determined as 2.

In turn, `N=C(N)NCCC[C@H](NC(=O)[C@H](Cc1cccc(C(F)(F)F)c1)NC(=O)[C@@H](Cc1ccccc1)NS(=O)(=O)Cc1ccccc1)C(=O)c1nccs1` showed a Selectivity in assay [1] of 106.

For the compound `N=C(N)NCCC[C@H](NC(=O)[C@H](Cc1cccc(-c2ccccc2)c1)NC(=O)[C@@H](Cc1ccccc1)NS(=O)(=O)Cc1ccccc1)C(=O)c1nccs1`, the values for the IC50 at Coagulation factor X, on Prothrombin and against Coagulation factor VII were 1.07 µM, 1.68 µM and 1.83 µM, respectively. The Selectivity in assay [1] amounted to 1.

Take `N=C(N)NCCC[C@H](NC(=O)[C@H](Cc1ccc(-c2ccccc2)cc1)NC(=O)[C@@H](Cc1ccccc1)NS(=O)(=O)Cc1ccccc1)C(=O)c1nccs1`: the half-inhibitory concentration (IC50) against Coagulation factor X was 3.14 µM; against Prothrombin it was 11.2 µM; against Coagulation factor VII it was 17.8 µM. In assay [1], this compound gave a Selectivity of 1.

For the compound `CN(C)CCCC[C@H](NC(=O)[C@@H](Cc1ccccc1)NS(=O)(=O)Cc1ccccc1)C(=O)N[C@@H](CCCNC(=N)N)C(=O)c1nccs1`, the IC50 against Coagulation factor X worked out at 1.7 µM; on Prothrombin it was 15.4 µM; against Coagulation factor VII, 2.82 µM.

With `Cc1cccc(C[C@H](NC(=O)[C@@H](Cc2ccccc2)NS(=O)(=O)Cc2ccccc2)C(=O)N[C@@H](CCCN=C(N)N)C(=O)c2nccs2)c1`, in assay [1], the Selectivity came to 71.

Regarding `N=C(N)NCCC[C@H](NC(=O)[C@H](Cc1ccc(Cl)cc1)NC(=O)[C@@H](Cc1ccccc1)NS(=O)(=O)Cc1ccccc1)C(=O)c1nccs1`, the results for the IC50 against Coagulation factor X, at Prothrombin and on Coagulation factor VII were 0.61 µM, 3.42 µM and 0.68 µM, respectively. Besides, the Selectivity in assay [1] was 5.

Regarding `N=C(N)NCCC[C@H](NC(=O)[C@H](Cc1cccc2ccccc12)NC(=O)[C@@H](Cc1ccccc1)NS(=O)(=O)Cc1ccccc1)C(=O)c1nccs1`, the 50% inhibitory concentration (IC50) was 1.8 µM on Coagulation factor X, > 30 µM at Prothrombin and 5.6 µM on Coagulation factor VII. Also, the Selectivity in assay [1] is > 5.

On to `NC(N)=NCCC[C@H](NC(=O)[C@H](Cc1ccc([N+](=O)[O-])cc1)NC(=O)[C@@H](Cc1ccccc1)NS(=O)(=O)Cc1ccccc1)C(=O)c1nccs1`, for which the IC50 was 2.18 µM against Coagulation factor X, > 30 µM on Prothrombin and 5.88 µM at Coagulation factor VII.

For `N=C(N)NCCC[C@H](NC(=O)[C@H](Cc1ccccc1F)NC(=O)[C@@H](Cc1ccccc1)NS(=O)(=O)Cc1ccccc1)C(=O)c1nccs1`, the Selectivity in assay [1] was > 333.

In assay [1], `N=C(N)NCCC[C@H](NC(=O)[C@H](Cc1cccc(F)c1)NC(=O)[C@@H](Cc1ccccc1)NS(=O)(=O)Cc1ccccc1)C(=O)c1nccs1` showed a Selectivity of 75.

Take `N=C(N)NCCC[C@H](NC(=O)[C@H](Cc1cn(Cc2ccccc2)cn1)NC(=O)[C@@H](Cc1ccccc1)NS(=O)(=O)Cc1ccccc1)C(=O)c1nccs1`: the half-inhibitory concentration (IC50) against Coagulation factor X came out at 2.4 µM; against Prothrombin it was 9.92 µM; on Coagulation factor VII, 9.97 µM. The Selectivity in assay [1] came to 1.

Turning to `N#CC[C@H](NC(=O)[C@@H](Cc1ccccc1)NS(=O)(=O)Cc1ccccc1)C(=O)N[C@@H](CCCNC(=N)N)C(=O)c1nccs1`, in assay [1], the Selectivity worked out at 69.

As for `N=C(N)NCCC[C@H](NC(=O)[C@H](Cc1ccc2ccccc2c1)NC(=O)[C@@H](Cc1ccccc1)NS(=O)(=O)Cc1ccccc1)C(=O)c1nccs1`, the IC50 against Coagulation factor X worked out at 0.77 µM; against Prothrombin, 2.4 µM; on Coagulation factor VII, 1.95 µM. Further, in assay [1], the Selectivity was determined as 1.

Regarding `CC(=O)Nc1ccc(C[C@H](NC(=O)[C@@H](Cc2ccccc2)NS(=O)(=O)Cc2ccccc2)C(=O)N[C@@H](CCCNC(=N)N)C(=O)c2nccs2)cc1`, the IC50 against Coagulation factor X was found to be 0.3 µM; at Prothrombin, 4.59 µM; at Coagulation factor VII, 0.57 µM.

The compound `CC[C@@H](C)[C@H](NC(=O)[C@@H](Cc1ccccc1)NS(=O)(=O)Cc1ccccc1)C(=O)N[C@@H](CCCN=C(N)N)C(=O)c1nccs1` had a Selectivity in assay [1] of 64.

`CC(=O)Nc1ccc(C[C@H](NC(=O)[C@@H](Cc2ccccc2)NS(=O)(=O)Cc2ccccc2)C(=O)N[C@@H](CCCN=C(N)N)C(=O)c2nccs2)cc1` had a Selectivity in assay [1] of 8.

`N=C(N)NCCC[C@H](NC(=O)[C@H](Cc1ccc(I)cc1)NC(=O)[C@@H](Cc1ccccc1)NS(=O)(=O)Cc1ccccc1)C(=O)c1nccs1`: the 50% inhibitory concentration (IC50) stood at 0.5 µM against Coagulation factor X, 6.3 µM on Prothrombin and 1.56 µM on Coagulation factor VII. Besides, the Selectivity in assay [1] turned out to be 4.

As for `CC(C)(C)C[C@H](NC(=O)[C@@H](Cc1ccccc1)NS(=O)(=O)Cc1ccccc1)C(=O)N[C@@H](CCCNC(=N)N)C(=O)c1nccs1`, the 50% inhibitory concentration (IC50) is 1.03 µM against Coagulation factor X, 0.44 µM against Prothrombin and 0.7 µM on Coagulation factor VII.

`CN(C)CCCC[C@H](NC(=O)[C@@H](Cc1ccccc1)NS(=O)(=O)Cc1ccccc1)C(=O)N[C@@H](CCCN=C(N)N)C(=O)c1nccs1` showed a Selectivity in assay [1] of 5.

In assay [1], `N=C(N)NCCC[C@H](NC(=O)[C@H](Cc1ccccc1)NC(=O)[C@@H](Cc1ccccc1)NS(=O)(=O)Cc1ccccc1)C(=O)c1nccs1` displayed a Selectivity of 95.

As to `N=C(N)NCCC[C@H](NC(=O)[C@H](CC1CCCCC1)NC(=O)[C@@H](Cc1ccccc1)NS(=O)(=O)Cc1ccccc1)C(=O)c1nccs1`, the IC50 against Coagulation factor X stood at 2.7 µM; at Prothrombin, 24.2 µM; on Coagulation factor VII, 3.3 µM. Besides, the Selectivity in assay [1] turned out to be 7.

Take `N#Cc1ccc(C[C@H](NC(=O)[C@@H](Cc2ccccc2)NS(=O)(=O)Cc2ccccc2)C(=O)N[C@@H](CCCNC(=N)N)C(=O)c2nccs2)cc1`: the Selectivity in assay [1] came to 147.

For the compound `Cc1ccc(C[C@H](NC(=O)[C@@H](Cc2ccccc2)NS(=O)(=O)Cc2ccccc2)C(=O)N[C@@H](CCCN=C(N)N)C(=O)c2nccs2)cc1`, the figures for the IC50 against Coagulation factor X, at Prothrombin and against Coagulation factor VII were 0.57 µM, 7.48 µM and 1.29 µM, respectively. The compound also returned a Selectivity in assay [1] of 6.

Turning to `N=C(N)NCCC[C@H](NC(=O)[C@H](Cc1ccc(F)cc1)NC(=O)[C@@H](Cc1ccccc1)NS(=O)(=O)Cc1ccccc1)C(=O)c1nccs1`, the results for the IC50 against Coagulation factor X, against Prothrombin and against Coagulation factor VII were 0.185 µM, 3.15 µM and 0.17 µM, respectively. Moreover, the Selectivity in assay [1] is 19.

Regarding `N=C(N)NCCC[C@H](NC(=O)[C@H](Cc1ccc([N+](=O)[O-])cc1)NC(=O)[C@@H](Cc1ccccc1)NS(=O)(=O)Cc1ccccc1)C(=O)c1nccs1`, the Selectivity in assay [1] is > 5.

As for `N=C(N)NCCC[C@H](NC(=O)[C@H](Cc1cccnc1)NC(=O)[C@@H](Cc1ccccc1)NS(=O)(=O)Cc1ccccc1)C(=O)c1nccs1`, in assay [1], the Selectivity stood at 500.

The compound `N=C(N)NCCC[C@H](NC(=O)[C@H](CC(N)=O)NC(=O)[C@@H](Cc1ccccc1)NS(=O)(=O)Cc1ccccc1)C(=O)c1nccs1` returned a Selectivity in assay [1] of 58.

The compound `Cc1ccccc1C[C@H](NC(=O)[C@@H](Cc1ccccc1)NS(=O)(=O)Cc1ccccc1)C(=O)N[C@@H](CCCN=C(N)N)C(=O)c1nccs1` displayed a Selectivity in assay [1] of 90.

Turning to `N=C(N)NCCC[C@H](NC(=O)[C@H](Cc1cc(F)c(F)c(F)c1)NC(=O)[C@@H](Cc1ccccc1)NS(=O)(=O)Cc1ccccc1)C(=O)c1nccs1`, the figures for the 50% inhibitory concentration (IC50) against Coagulation factor X and against Coagulation factor VII were 0.25 µM and 0.2 µM, respectively.

In the case of `CC(C)(C)C[C@H](NC(=O)[C@@H](Cc1ccccc1)NS(=O)(=O)Cc1ccccc1)C(=O)N[C@@H](CCCN=C(N)N)C(=O)c1nccs1`, the Selectivity in assay [1] is 0.6.
